From ChEMBL document CHEMBL3763043, “Synthesis and biological evaluation of new fluorinated and chlorinated indenoisoquinoline topoisomerase I poisons” (Bioorg Med Chem, 2016) come the findings set out here.

Test [1] is described as follows: Cytotoxicity against human HOP62 cells by MTT assay. The format is functional. Particulars: HOP-62. A digest of the protocol: (§1)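 NCI-60 screen: a single-dose 10 μM pre-test, then a five-concentration assay for promoted compounds. GI₅₀ is the concentration giving 50% growth inhibition versus control, taken from concentration-response curves. GI₅₀ values below the lowest concentration were recorded as 10 nM, and values above the range at the top concentration.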
(Tetrazolium dyes change colour on reduction, which living cells bring about.)

Test [2] is described as follows: Cytotoxicity against human HCT116 cells by MTT assay. The format is functional. To be noted: HCT-116. Summed up:
as §1

The nature of test [3]: Cytotoxicity against human SF539 cells by MTT assay. The format is functional. To be noted: SF-539. Summed up:
as §1

A short description of test [4]: Cytotoxicity against human UACC62 cells by MTT assay. Format: functional. To be noted: UACC-62. A digest of the protocol:
as §1

The nature of test [5]: Cytotoxicity against human OVCAR3 cells by MTT assay. To be noted: OVCAR-3. The format is functional. Summed up:
as §1

Another test relates to SN12C. Put plainly: Cytotoxicity against human SN12C cells by MTT assay. The format is functional. Summed up: as §1
Test [6] in a line: Cytotoxicity against human DU145 cells by MTT assay. The format is functional. To be noted: DU-145. A digest of the protocol:
as §1

Another test concerns MCF7. The test is described as follows: Cytotoxicity against human MCF7 cells by MTT assay. Format: functional. A digest of the protocol:
as §1

Test [7] has as its target T1, DNA topoisomerase 1 (Homo sapiens) (UniProt P11387).
T1 sequence (whole entry): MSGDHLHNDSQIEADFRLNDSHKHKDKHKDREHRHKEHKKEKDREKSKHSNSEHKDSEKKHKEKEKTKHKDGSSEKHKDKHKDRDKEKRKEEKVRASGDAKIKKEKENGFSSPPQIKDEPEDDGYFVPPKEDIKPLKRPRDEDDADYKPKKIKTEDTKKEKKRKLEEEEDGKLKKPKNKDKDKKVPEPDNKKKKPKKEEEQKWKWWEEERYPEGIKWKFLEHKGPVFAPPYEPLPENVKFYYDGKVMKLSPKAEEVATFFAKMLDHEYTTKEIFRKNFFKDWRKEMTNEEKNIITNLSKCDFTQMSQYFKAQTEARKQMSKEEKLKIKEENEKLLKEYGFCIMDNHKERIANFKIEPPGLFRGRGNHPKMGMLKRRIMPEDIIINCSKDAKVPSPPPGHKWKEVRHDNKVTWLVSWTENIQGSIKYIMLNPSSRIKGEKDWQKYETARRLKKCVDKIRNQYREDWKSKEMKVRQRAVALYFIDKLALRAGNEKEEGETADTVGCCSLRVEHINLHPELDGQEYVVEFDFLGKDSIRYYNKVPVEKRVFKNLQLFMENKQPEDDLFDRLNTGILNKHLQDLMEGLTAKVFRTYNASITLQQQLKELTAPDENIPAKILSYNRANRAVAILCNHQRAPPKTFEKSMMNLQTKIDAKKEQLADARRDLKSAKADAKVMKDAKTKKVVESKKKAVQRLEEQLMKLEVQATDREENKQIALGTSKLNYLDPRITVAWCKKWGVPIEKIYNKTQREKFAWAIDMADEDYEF
Put plainly: Activity at recombinant Top1 (unknown origin) using 3'-[32P]-labeled double-stranded DNA (117 bp) as substrate assessed as induction of DNA cleavage at 0.1 to 100 uM incubated for 20 mins by electrophoretic assay relative to 1 uM camptothecin.

The target in test [8] is Tyrosyl-DNA phosphodiesterase 1 (Homo sapiens, UniProt Q9NUW8). The test is described as follows: Inhibition of recombinant TDP1 (unknown origin) using 5'-[32P]-labeled single-stranded DNA oligonucleotide containing 3'-phosphotyrosine (N14Y) as substrate for 15 mins by PAGE assay.
In test [9] the target is T2, Tyrosyl-DNA phosphodiesterase 2 (Homo sapiens, UniProt O95551).
T2 sequence (O95551 whole entry): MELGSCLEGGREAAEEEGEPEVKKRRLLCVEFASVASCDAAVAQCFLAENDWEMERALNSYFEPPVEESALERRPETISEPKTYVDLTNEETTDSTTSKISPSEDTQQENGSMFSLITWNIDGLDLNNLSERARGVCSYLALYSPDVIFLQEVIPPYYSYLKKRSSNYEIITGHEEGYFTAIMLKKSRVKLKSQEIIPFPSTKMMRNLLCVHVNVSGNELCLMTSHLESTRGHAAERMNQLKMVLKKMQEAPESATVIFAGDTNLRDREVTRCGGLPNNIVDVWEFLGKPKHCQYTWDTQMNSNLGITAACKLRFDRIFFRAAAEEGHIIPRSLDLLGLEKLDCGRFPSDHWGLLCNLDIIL
Put plainly: Inhibition of recombinant human TDP2 using alpha32P-cordycepin-[…]-labeled 19-mer single-stranded oligonucleotide DNA containing 5'-phosphotyrosine (Y19) for 15 mins by PAGE assay.

Where only a bound is given, the exact number is not on record here.

Sequence of Tyrosyl-DNA phosphodiesterase 1 (Q9NUW8 whole entry): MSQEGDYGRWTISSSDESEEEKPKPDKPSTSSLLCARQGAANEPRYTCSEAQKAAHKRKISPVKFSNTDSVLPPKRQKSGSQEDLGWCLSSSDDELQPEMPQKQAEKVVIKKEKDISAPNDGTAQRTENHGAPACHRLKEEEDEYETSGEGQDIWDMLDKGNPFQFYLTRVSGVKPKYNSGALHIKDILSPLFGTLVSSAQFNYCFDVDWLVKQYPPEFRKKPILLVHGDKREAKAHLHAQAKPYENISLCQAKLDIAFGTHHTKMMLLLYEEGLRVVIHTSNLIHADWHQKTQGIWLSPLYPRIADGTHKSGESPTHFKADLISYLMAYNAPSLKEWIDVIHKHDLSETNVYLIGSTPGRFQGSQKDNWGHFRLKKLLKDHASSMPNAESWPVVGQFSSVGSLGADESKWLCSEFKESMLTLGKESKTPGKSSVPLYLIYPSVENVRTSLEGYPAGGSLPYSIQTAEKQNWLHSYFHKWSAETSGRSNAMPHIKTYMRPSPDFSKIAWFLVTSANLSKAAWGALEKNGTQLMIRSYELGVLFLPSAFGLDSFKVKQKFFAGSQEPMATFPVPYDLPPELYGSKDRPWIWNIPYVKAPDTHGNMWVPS

Take `O=C1c2cc3c(cc2-c2c1c1ccc(F)cc1c(=O)n2CCCn1ccnc1)OCO3`: the GI50 in [1] is under 0.01 µM; in test [2], under 0.01 µM; in [3], under 0.01 µM; in [4], under 0.01 µM; in test [5], 0.019 µM; with SN12C, under 0.01 µM. In addition, the GI50 (in test [6]; with MCF7) was under 0.01 µM throughout. Also, in [7], the Activity is 75%.

Take `O=C1c2cc3c(cc2-c2c1c1cc(Cl)c(Cl)cc1c(=O)n2C[C@H](O)CO)OCO3`: the GI50 in [1] is under 0.01 µM; in test [2], under 0.01 µM; in [3] it was under 0.01 µM; in test [4], under 0.01 µM; in test [5], 0.016 µM; with SN12C, under 0.01 µM. Further, the GI50 (in [6]; in the test with MCF7) was under 0.01 µM in each case. Further, in test [7], the Activity stood at 50%.

Consider `COc1cc2c3c(n(CCCNCCO)c(=O)c2cc1OC)-c1cc2c(cc1C3=O)OCO2` [LMP-744], for which the GI50 in test [1] worked out at 0.01 µM; in [2] it was 0.15 µM; in test [3], 0.09 µM; in test [5], 1.5 µM; in the test with SN12C it was 0.01 µM. Also, in [7], the Activity was determined as 100%.

For the molecule `O=C1c2cc3c(cc2-c2c1c1ccc(Cl)cc1c(=O)n2C[C@H](O)[C@H](O)[C@H](O)CO)OCO3`, in [7], the Activity is 20%.

Consider `O=C1c2cc3c(cc2-c2c1c1ccc(Cl)cc1c(=O)n2C[C@H](O)CO)OCO3`, for which the GI50 was found to be 0.022 µM in test [1]; 0.02 µM in test [2]; 0.025 µM in test [3]; 0.012 µM in test [4]; 0.062 µM in [5]; 0.027 µM in the test on SN12C. The GI50 in test [6] is 0.032 µM; in the test with MCF7, under 0.01 µM. For the same molecule, the Activity in test [7] turned out to be 50%.

As to `O=C1c2cc3c(cc2-c2c1c1ccc(F)cc1c(=O)n2CCCNCCO)OCO3`, the GI50 in test [1] came out at 0.036 µM; in test [2], 0.019 µM; in test [3], 0.041 µM; in test [4] it was 0.028 µM; in test [5], 0.076 µM; in the test with SN12C, 0.107 µM. In addition, the GI50 in test [6] is 0.033 µM; with MCF7, under 0.01 µM. Moreover, the IC50 in test [8] worked out at 6.2 µM; in [9] it was 6.3 µM. Also, the Activity in [7] is 50%.

Regarding `O=C1c2cc3c(cc2-c2c1c1cc(F)c(F)cc1c(=O)n2C[C@H](O)CO)OCO3`, the GI50 in test [1] was 0.022 µM; in test [2], 0.037 µM; in test [3], 0.029 µM; in test [4], 0.015 µM; in [5], 0.224 µM; in the test with SN12C, 0.033 µM. For the same molecule, the GI50 in test [6] was 0.041 µM; in the test on MCF7, under 0.01 µM. Also, in [7], the Activity was found to be 50%.

As to `O=C1c2cc3c(cc2-c2c1c1ccc(Cl)cc1c(=O)n2CCCNCCO)OCO3`, the GI50 in test [1] was 0.071 µM; in test [2], 0.105 µM; in [3], 0.24 µM; in test [4], 0.043 µM; in [5], 1.32 µM; in the test on SN12C it was 1.07 µM. Further, the GI50 stood at 0.059 µM in [6] and 0.018 µM in the test on MCF7. Further, the IC50 in [8] came out at 6.3 µM; in test [9], 8.9 µM. Also, the Activity in test [7] stood at 75%.

`O=C1c2cc3c(cc2-c2c1c1cc(F)c(F)cc1c(=O)n2CCCn1ccnc1)OCO3`: the GI50 in test [1] was under 0.01 µM; in test [2], under 0.01 µM; in [3], under 0.01 µM; in [4], under 0.01 µM; in test [5], 0.115 µM; with SN12C it was under 0.01 µM. For the same molecule, the concentration for 50% growth inhibition (GI50) (in [6]; in the test with MCF7) was under 0.01 µM in each case. For the same molecule, the Activity in test [7] was found to be 20%.

Turning to `O=C1c2cc3c(cc2-c2c1c1ccc(Cl)cc1c(=O)n2CCCn1ccnc1)OCO3`, the GI50 in test [1] is under 0.01 µM; in [2], under 0.01 µM; in test [3] it was under 0.01 µM; in [4] it was under 0.01 µM; in [5], 0.04 µM; in the test with SN12C, under 0.01 µM. In addition, the GI50 (in [6]; with MCF7) was under 0.01 µM in each case. Also, in test [7], the Activity came to 50%.

Regarding `O=C1c2cc3c(cc2-c2c1c1cc(Cl)c(Cl)cc1c(=O)n2CCCn1ccnc1)OCO3`, the GI50 in [1] is under 0.01 µM; in test [2] it was under 0.01 µM; in [3], under 0.01 µM; in test [4], under 0.01 µM; in test [5] it was 0.043 µM; in the test on SN12C, under 0.01 µM. Moreover, the GI50 (in test [6]; in the test with MCF7) was under 0.01 µM each time. The Activity in test [7] was found to be 20%.

`O=C1c2cc3c(cc2-c2c1c1ccc(F)cc1c(=O)n2CCCN1CCOCC1)OCO3`: the Activity in test [7] came to 20%.

In the case of `O=C1c2cc3c(cc2-c2c1c1ccc(F)cc1c(=O)n2C[C@H](O)[C@@H](O)[C@H](O)CO)OCO3`, the GI50 in test [1] was determined as 0.032 µM; in test [2], 0.035 µM; in [3] it was 0.029 µM; in test [4], 0.025 µM; in [5], 0.1 µM; with SN12C, 0.079 µM. Moreover, the GI50 in test [6] is 0.051 µM; with MCF7 it was 0.012 µM. Besides, the Activity in [7] came to 50%.

Take `O=C1c2cc3c(cc2-c2c1c1ccc(Cl)cc1c(=O)n2CCCN1CCOCC1)OCO3`: the Activity in test [7] was 20%.

`O=C1c2cc3c(cc2-c2c1c1ccc(F)cc1c(=O)n2C[C@H](O)CO)OCO3`: the GI50 in test [1] worked out at 0.049 µM; in test [2], 0.079 µM; in test [3] it was 0.051 µM; in [4], 0.045 µM; in [5], 0.182 µM; with SN12C it was 0.076 µM. Also, the GI50 in [6] stood at 0.102 µM; with MCF7, 0.032 µM. The Activity in [7] turned out to be 100%.

For orientation: GI50 means the concentration at which growth is held to half of that of the control. The IC50 is the concentration at which inhibition is half-maximal.
